According to ChEMBL document CHEMBL1130067, “Pyridazinodiazepines as a high-affinity, P2-P3 peptidomimetic class of interleukin-1 beta-converting enzyme inhibitor” (J Med Chem, 1997):
Peptide text beside a SMILES is read from it. * marks the point of attachment. Cbz = O=C(OCc1ccccc1)*

Columns and labels:
Caspase-1 = target: T1, Caspase-1 (Homo sapiens, UniProt P29466); assay: Reversible Inhibition constants against IL-1 beta converting enzyme (ICE)
T1 sequence (P29466 whole entry): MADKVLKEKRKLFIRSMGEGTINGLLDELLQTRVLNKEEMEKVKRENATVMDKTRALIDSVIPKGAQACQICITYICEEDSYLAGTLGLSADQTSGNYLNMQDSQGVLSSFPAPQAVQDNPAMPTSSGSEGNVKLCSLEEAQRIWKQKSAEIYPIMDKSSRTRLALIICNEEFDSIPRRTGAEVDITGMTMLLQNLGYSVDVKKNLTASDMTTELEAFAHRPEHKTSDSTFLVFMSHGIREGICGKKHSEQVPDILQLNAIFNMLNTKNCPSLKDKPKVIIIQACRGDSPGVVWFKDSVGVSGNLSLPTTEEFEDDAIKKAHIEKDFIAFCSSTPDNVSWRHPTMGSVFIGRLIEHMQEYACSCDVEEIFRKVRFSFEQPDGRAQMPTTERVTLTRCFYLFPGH
Summary of the method: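 Fluorescence progress curves are recorded at 37 °C over 30 min. Ki for reversible inhibitors is derived by a method from a cited reference. Determinations are in triplicate, standard error <10%.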

Caspase-1 (Homo sapiens) = target: T2, Caspase-1 (Homo sapiens) (UniProt P29466); assay: Second order rate constants were tested for inhibition of IL-1 beta converting enzyme (ICE)
T2 sequence (whole entry): T1 sequence (P29466 whole entry)
Summary of the method: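 Fluorogenic progress-curve assay: ICE in 10 mM HEPES pH 7.5, 25% glycerol, 1 mM DTT, with 10 µM Suc-Tyr-Val-Ala-Asp-AMC; read at 37 °C over 30 min. Inactivation rates are taken from nonlinear progress curves by the Tian–Tsou method, giving second-order rate constants. Determinations are in triplicate, standard error <10%.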

Homo sapiens = species: Homo sapiens; assay: Inhibitory concentration against IL1-beta production in human monocytes; format: functional

Compound	K obs / 1 (Caspase-1 (Homo sapiens)) [M⁻¹ s⁻¹]	also measured
CC(C)[C@H](NC(=O)OCc1ccccc1)C(=O)N[C@@H](C)C(=O)N[C@@H](CC(=O)O)C(=O)O (Cbz-Val-Ala-Asp-OH)		Ki (Caspase-1): 0.015 µM
CC(C)[C@H](NC(=O)OCc1ccccc1)C(=O)N[C@@H](C)C(=O)N[C@@H](CC(=O)O)C(=O)COC(=O)c1c(Cl)cccc1Cl	432000	
O=C(O)C[C@H](NC(=O)[C@@H]1CCCN2C(=O)CC[C@H](NC(=O)c3ccc(CN4CCOCC4)cc3)C(=O)N12)C(=O)COC(=O)c1c(Cl)cccc1Cl	425000	
O=C[C@H](CC(=O)O)NC(=O)[C@@H]1CCCN2C(=O)CC[C@H](NC(=O)c3ccc(OCC(=O)O)cc3)C(=O)N12		Ki (Caspase-1): 0.001 µM
O=C[C@H](CC(=O)O)NC(=O)[C@@H]1CCCN2C(=O)CC[C@H](NC(=O)OCc3ccccc3)C(=O)N12		Ki (Caspase-1): 0.025 µM
O=C(O)C[C@H](NC(=O)[C@@H]1CS[C@H]2CC[C@H](NC(=O)OCc3ccccc3)C(=O)N21)C(=O)COc1cc(C(F)(F)F)nn1-c1ccccc1	42000	
O=C[C@H](CC(=O)O)NC(=O)[C@@H]1CCCN2C(=O)CC[C@H](NC(=O)c3ccccc3)C(=O)N12		Ki (Caspase-1): 0.005 µM; IC50 (Homo sapiens): 1 µM
O=C(O)C[C@H](NC(=O)[C@@H]1CCCN2C(=O)CC[C@H](NC(=O)OCc3ccccc3)C(=O)N12)C(=O)COC(=O)c1c(Cl)cccc1Cl	572000	
CN1CCN(Cc2ccc(C(=O)N[C@H]3CCC(=O)N4CCC[C@@H](C(=O)N[C@@H](CC(=O)O)C(=O)COC(=O)c5c(Cl)cccc5Cl)N4C3=O)cc2)CC1	210000	
O=C(O)C[C@H](NC(=O)CN1C(=O)[C@@H](NC(=O)OCc2ccccc2)COc2ccccc21)C(=O)COc1cc(C(F)(F)F)nn1-c1ccc(Cl)cc1	114000	
CSc1ccc(C(=O)Nc2cnc(-c3ccc(F)cc3)n(CC(=O)N[C@@H](CC(=O)O)C(=O)COc3cc(C(F)(F)F)nn3-c3ccc(Cl)cc3)c2=O)cc1	110000	
CN(C)Cc1ccc(C(=O)N[C@H]2CCC(=O)N3CCC[C@@H](C(=O)N[C@@H](CC(=O)O)C(=O)COc4cc(C(F)(F)F)nn4-c4ccc(Cl)cc4)N3C2=O)cc1	162000	
O=C(O)C[C@H](NC(=O)[C@@H]1CCCN2C(=O)CC[C@H](NC(=O)OCc3ccccc3)C(=O)N12)C(=O)COc1cc(C(F)(F)F)nn1-c1ccccc1	413000	

Continued, in another order:

K obs / 1 (Caspase-1 (Homo sapiens)) [M⁻¹ s⁻¹]	Compound	also measured
800000	CSc1ccc(C(=O)N[C@H](C(=O)N[C@@H](C)C(=O)N[C@@H](CC(=O)O)C(=O)COc2cc(C(F)(F)F)nn2-c2ccccc2)C(C)C)cc1	
200000	CC(C)[C@H](NC(=O)c1ccc(CN2CCN(C)CC2)cc1)C(=O)N[C@@H](C)C(=O)N[C@@H](CC(=O)O)C(=O)COc1cc(C(F)(F)F)nn1-c1ccc(Cl)cc1	
340000	Cc1nccn1Cc1ccc(C(=O)N[C@H]2CCC(=O)N3CCC[C@@H](C(=O)N[C@@H](CC(=O)O)C(=O)COC(=O)c4c(Cl)cccc4Cl)N3C2=O)cc1	
31800	C[C@@H](C(=O)N[C@@H](CC(=O)O)C(=O)COc1cc(C(F)(F)F)nn1-c1ccccc1)N1CC[C@H](NC(=O)OCc2ccccc2)C1=O	
1.22e+06	O=C(O)CSc1ccc(C(=O)N[C@H]2CCC(=O)N3CCC[C@@H](C(=O)N[C@@H](CC(=O)O)C(=O)COc4cc(C(F)(F)F)nn4-c4ccc(Cl)cc4)N3C2=O)cc1	
800000	O=C(O)CCCc1ccc(C(=O)N[C@H]2CCC(=O)N3CCC[C@@H](C(=O)N[C@@H](CC(=O)O)C(=O)COc4cc(C(F)(F)F)nn4-c4ccc(Cl)cc4)N3C2=O)cc1	
186000	CC(C)[C@H](NC(=O)c1ccc(CN2CCOCC2)cc1)C(=O)N[C@@H](C)C(=O)N[C@@H](CC(=O)O)C(=O)COc1cc(C(F)(F)F)nn1-c1ccccc1	
44000	O=C(O)C[C@H](NC(=O)CN1C(=O)[C@@H](NC(=O)OCc2ccccc2)COc2ccccc21)C(=O)COC(=O)c1c(Cl)cccc1Cl	
268000	O=C(O)C[C@H](NC(=O)Cn1c(-c2ccc(F)cc2)ncc(NC(=O)OCc2ccccc2)c1=O)C(=O)COC(=O)c1c(Cl)cccc1Cl	
340000	CC(C)[C@H](NC(=O)OCc1ccccc1)C(=O)N[C@@H](C)C(=O)N[C@@H](CC(=O)O)C(=O)COc1cc(C(F)(F)F)nn1-c1ccc(Cl)cc1	
310000	O=C(O)C[C@H](NC(=O)Cn1c(-c2ccc(F)cc2)ncc(NC(=O)OCc2ccccc2)c1=O)C(=O)COc1cc(C(F)(F)F)nn1-c1ccc(Cl)cc1	
437000	O=C(O)C[C@H](NC(=O)[C@@H]1CCCN2C(=O)CC[C@H](NC(=O)OCc3ccccc3)C(=O)N12)C(=O)COc1cc(C(F)(F)F)nn1-c1ccc(Cl)cc1	
